ChEMBL document CHEMBL4049418, “6-OH-Phenanthroquinolizidine Alkaloid and Its Derivatives Exert Potent Anticancer Activity by Delaying S Phase Progression” (J Med Chem, 2017)
Calls of active or inactive are those of the source. No cut-off for these calls is given here.

Experiments:
Bel-7402 [1] = assay: Inhibition of DNA synthesis in human Bel7402 cells assessed as BrdU incorporation at 10 uM preincubated for 1 hr followed by BrdU addition for 30 mins by FITC/propidium iodide staining based flow cytometry (reference value: 35.5%); type: functional; parameters: scale not given: the % may be the effect or the level left
Method in brief: (§1)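 BEL-7402 cells (3 × 10⁵ per well) exposed to compounds 1 h, then labeled with 10 μM BrdU for 30 min; trypsinized, fixed in 70% ethanol at −20 °C ≥1 h, 2 N HCl 20 min, neutralized with 0.1 M borate, stained with anti-BrdU-FITC plus PI 30 min; BrdU-positive cells quantified by flow cytometry; three independent experiments, mean + SD.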

Bel-7402 [2] = assay: Induction of apoptosis in human Bel7402 cells assessed as viable cells at 10 uM after 72 hrs by Annexin V/propidium iodide staining based flow cytometric analysis (reference value: 92.4%); type: functional; settings: Bel-7402, 72 h, read-out: Activity
Bel-7402 [3] = assay: Cell cycle arrest in human Bel7402 cells assessed as accumulation in S-phase at 0.012 to 1 uM after 24 hrs by propidium iodide staining-based flow cytometry; type: functional
Method in brief: (§2)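 BEL-7402 cells exposed for 24 h, then fixed in 70% ethanol at −20 °C for ≥1 h. Stained with 50 μg/mL propidium iodide plus 10 μg/mL RNase A for 30 min in the dark at room temperature. DNA content read by flow cytometry on ≥1.0 × 10⁴ cells per sample.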

Bel-7402 [4] = assay: Induction of apoptosis in human Bel7402 cells assessed as early apoptotic cells at 10 uM after 72 hrs by Annexin V/propidium iodide staining based flow cytometric analysis (reference value: 3.66%); type: functional
Method in brief: (§3)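 BEL-7402 cells (3 × 10⁵ per well, 6-well plates) exposed for 72 h. Harvested, PBS-washed, resuspended in cold binding buffer with annexin V–FITC and PI, and stained 15 min in the dark at room temperature. Early apoptotic, late apoptotic and necrotic fractions quantified by flow cytometry.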

MRC5 = assay: Antiproliferative activity against human MRC5 cells assessed as reduction in viability after 72 hrs by SRB assay; type: cell-based; settings: MRC5, 72 h
Method in brief: (§4)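 Cells seeded and dosed in triplicate for 72 h. Suspension lines (HL-60, K-562, K562/ADR, HL-60/MX2) were read by MTT: 5 mg/mL MTT stock added, 4 h at 37 °C, formazan dissolved in 10% SDS/5% isobutanol/10 mM HCl, A570. Adherent lines were read by SRB: fixed with cold 10% TCA, stained with 0.4% SRB in 1% acetic acid, A540. IC50 from four-parameter logistic fit; mean of ≥3 independent experiments.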

Bel-7402 [5] = assay: Induction of DNA damage in human Bel7402 cells assessed as increase in CHK1 phosphorylation at Ser345 residue at 1 to 100 nM after 1 hr by Western blot analysis; type: functional, cell-based
Method in brief: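 BEL-7402 cells (1.5 × 10⁵ per well, 12-well plates) exposed to compounds for 1 h. Phospho-Chk1 Ser345, phospho-Chk2 Thr68 and γH2AX detected by Western blot. Camptothecin at 1 μM served as the DNA-damage reference.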

[6] = Antiproliferative activity against human MRC9 cells assessed as reduction in viability after 72 hrs by SRB assay; type: cell-based; settings: MRC9, 72 h; method in brief: as §4
Bel-7402 [7] = assay: Induction of apoptosis in human Bel7402 cells assessed as late apoptotic cells at 1 nM after 72 hrs by Annexin V/propidium iodide staining based flow cytometric analysis (reference value: 3.6%); type: functional; method in brief: as §3
Bel-7402 [8] = assay: Induction of apoptosis in human Bel7402 cells assessed as viable cells at 10 nM after 72 hrs by Annexin V/propidium iodide staining based flow cytometric analysis (reference value: 92.4%); type: functional; settings: Bel-7402, 72 h, read-out: Activity
K562/Adr = assay: Effect on P-gp expression in human K562/ADR cells up to 100 nM after 24 hrs by Western blot analysis; type: functional, cell-based
Bel-7402 [9] = assay: Induction of apoptosis in human Bel7402 cells assessed as early apoptotic cells at 1 nM after 72 hrs by Annexin V/propidium iodide staining based flow cytometric analysis (reference value: 3.66%); type: functional; method in brief: as §3
Bel-7402 [10] = assay: Cell cycle arrest in human Bel7402 cells assessed as accumulation in S-phase at 10 nM after 24 hrs by propidium iodide staining-based flow cytometry (reference value: 27.5 +/- 1%); type: functional; method in brief: as §2
Bel-7402 [11] = assay: Cell cycle arrest in human Bel7402 cells assessed as delay in progression of S-phase to G2-phase at 1 to 3 nM pre-treated with aphidicolin for 16 hrs followed by compound addition measured after 4 hrs by propidium iodide staining-based flow cytometric method; type: functional
Method in brief: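 Exponentially growing cells synchronized in early S phase with 0.2 μg/mL aphidicolin for 16 h. Cells released into fresh medium with or without compound for set times. Ethanol-fixed, stained with PI/RNase, and cell cycle distribution read by flow cytometry. Representative of three independent experiments.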

Bel-7402 [12] = assay: Induction of necrosis in human Bel7402 cells after 72 hrs by trypan blue exclusion assay; type: functional, cell-based
Method in brief: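 BEL-7402 cells seeded at 5 × 10⁴ per well, exposed to compounds 72 h; trypsinized, stained with 0.4% Trypan blue (9:1 dilution) for 3 min; unstained (viable) and stained (necrotic) cells counted separately on a hemocytometer.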

Bel-7402 [13] = assay: Induction of apoptosis in human Bel7402 cells assessed as viable cells at 1 nM after 72 hrs by Annexin V/propidium iodide staining based flow cytometric analysis (reference value: 92.4%); type: functional; settings: Bel-7402, 72 h, read-out: Activity
[14] = Cytotoxicity against Sprague-Dawley rat primary neuronal cells assessed as reduction in cell viability at 300 nM after 24 hrs by MTT assay; type: cell-based; settings: read-out: INH
L02 = assay: Antiproliferative activity against human LO2 cells assessed as reduction in viability after 72 hrs by SRB assay; type: cell-based; settings: L02, 72 h; method in brief: as §4
[15] = Cytotoxicity against Sprague-Dawley rat primary neuronal cells assessed as reduction in cell viability after 24 hrs by MTT assay; type: cell-based
Bel-7402 [16] = assay: Inhibition of colony formation in human Bel7402 cells after 24 hrs by SRB staining-based plate colony formation assay; type: functional, cell-based
Method in brief: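 BEL-7402 cells seeded at 200 per well, treated in triplicate 24 h, washed twice with PBS, then grown 12 days in fresh medium; colonies stained with SRB and those ≥1 mm diameter counted; three independent experiments, mean ± SD.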

Bel-7402 [17] = assay: Cell cycle arrest in human Bel7402 cells assessed as accumulation in S-phase after 24 hrs by propidium iodide staining-based flow cytometry; type: functional; method in brief: as §2
Bel-7402 [18] = assay: Inhibition of DNA synthesis in human Bel7402 cells assessed as BrdU incorporation at 10 nM preincubated for 1 hr followed by BrdU addition for 30 mins by FITC/propidium iodide staining based flow cytometry (reference value: 35.5%); type: functional; parameters: scale not given: the % may be the effect or the level left; method in brief: as §1
Bel-7402 [19] = assay: Antiproliferative activity against human Bel7402 cells assessed as reduction in cell viability at 0.12 to 10 nM up to 10 days by fluorescence-based cell imaging method; type: functional
Method in brief: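 Live-cell imaging (IncuCyte ZOOM) of BEL-7402 cells seeded at 1.5 × 10⁴ per well in 12-well plates. Cells treated in triplicate with a concentration gradient and imaged continuously for 10 days to build growth curves.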

Bel-7402 [20] = assay: Induction of apoptosis in human Bel7402 cells assessed as necrotic cells at 1 nM after 72 hrs by Annexin V/propidium iodide staining based flow cytometric analysis (reference value: 0.38%); type: functional

SMILES: COc1cc2c3c(c4cc(OC)c(OC)cc4c2cc1OC)[C@H](O)[C@@H]1CCCN1C3
- Activity (Bel-7402 [1]): 1.9%
- viability at 10 µM (Bel-7402 [2]): 85.1%
- Activity (Bel-7402 [3]): Active
- Activity (Bel-7402 [4]): 2.06%

SMILES: COc1cc2c3c(c4ccc(O)cc4c2cc1OC)CN1CCCC[C@@H]1C3
- IC50 (MRC5): 2.6 nM
- Activity (Bel-7402 [5]): inactive
- IC50 [6]: 2.2 nM
- Activity (Bel-7402 [7]): 2.11%
- viability at 0.01 µM (Bel-7402 [8]): 81%
- Activity (K562/Adr): inactive
- Activity (Bel-7402 [9]): 3.11%
- Activity (Bel-7402 [10]): 50.3%
- Activity (Bel-7402 [11]): Active
- Activity (Bel-7402 [12]): Dose-dependent effect
- viability at 0.001 µM (Bel-7402 [13]): 94.4%
- cytotoxicity at 24 h, 0.3 µM [14]: 50%
- IC50 (L02): 2.7 nM
- inhibition (INH) [15]: Dose-dependent effect
- inhibition (Bel-7402 [16]): Dose-dependent effect
- Activity (Bel-7402 [17]): Dose-dependent effect
- Activity (Bel-7402 [18]): 5.07%
- inhibition (Bel-7402 [19]): Active
- Activity (Bel-7402 [20]): 0.39%
